Measurements from ChEMBL document CHEMBL1138356, “Design and synthesis of human immunodeficiency virus entry inhibitors: sulfonamide as an isostere for the alpha-ketoamide group” (J Med Chem, 2007).

What was measured:
[1] = system: Human immunodeficiency virus; assay: Antiviral activity against HIV 584.000016 by viral replication assay; details: Human immunodeficiency virus 1
[2] = system: Human immunodeficiency virus; assay: Antiviral activity against HIV 589.000821 by viral replication assay; type: functional, organism-based; details: Human immunodeficiency virus 1
[3] = system: Human immunodeficiency virus; assay: Antiviral activity against HIV 584.000030 by viral replication assay; type: functional, organism-based; details: Human immunodeficiency virus 1
[4] = system: Human immunodeficiency virus; assay: Antiviral activity against HIV 584.000058 by viral replication assay; type: functional, organism-based; details: Human immunodeficiency virus 1
[5] = system: Human immunodeficiency virus; assay: Antiviral activity against HIV 584.000241 by viral replication assay; type: functional, organism-based; details: Human immunodeficiency virus 1
[6] = system: Human immunodeficiency virus; assay: Antiviral activity against HIV 589.000049 by viral replication assay; type: functional, organism-based; details: Human immunodeficiency virus 1
[7] = system: Human immunodeficiency virus 1; assay: Antiviral activity against HIV1 pseudovirus in U87 cells expressing CD4 and CCR5 after 72 hrs by M33 pseudotyped assay; type: functional, organism-based, U-87MG ATCC; details: Human immunodeficiency virus 1, U-87 MG
Outline: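 M33 pseudotyped viral attachment assay giving IC50 values. Specificity for HIV was judged by counter-screening against AMLV-pseudotyped virus at concentrations above 100× the M33 IC50.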

[8] = system: Human immunodeficiency virus; assay: Antiviral activity against HIV 589.000033 by viral replication assay; type: functional, organism-based; details: Human immunodeficiency virus 1
[9] = system: Human immunodeficiency virus; assay: Antiviral activity against HIV 584.000220 by viral replication assay; type: functional, organism-based; details: Human immunodeficiency virus 1
[10] = system: Human immunodeficiency virus; assay: Antiviral activity against HIV 584.000088 by viral replication assay; type: functional, organism-based; details: Human immunodeficiency virus 1
[11] = system: Human immunodeficiency virus; assay: Antiviral activity against HIV 584.000039 by viral replication assay; type: functional, organism-based; details: Human immunodeficiency virus 1
[12] = Cytotoxicity against human U87 cells expressing CD4 and CXCR4; type: cell-based, U-87MG ATCC
[13] = system: Human immunodeficiency virus; assay: Antiviral activity against HIV 584.000063P1B by viral replication assay; type: functional, organism-based; details: Human immunodeficiency virus 1
[14] = system: Human immunodeficiency virus; assay: Antiviral activity against HIV 208.000923 by viral replication assay; type: functional, organism-based; details: Human immunodeficiency virus 1

Compound: COc1ccnc2[nH]cc(C(=O)C(=O)N3CCN(C(=O)c4ccccc4)C[C@H]3C)c12
- IC50 [1]: 40 nM
- IC50 [2]: 2800 nM
- IC50 [3]: 31 nM
- IC50 [4]: 58 nM
- IC50 [5]: 118 nM
- IC50 [6]: 6 nM
- IC50 [7]: 8 nM
- IC50 [8]: 28 nM
- IC50 [9]: 4 nM
- IC50 [10]: 14 nM
- IC50 [11]: 400 nM
- CC50 [12]: > 40000 nM
- IC50 [13]: 37 nM
- IC50 [14]: 1400 nM

Compound: CC1CN(C(=O)c2ccccc2)CCN1S(=O)(=O)c1c[nH]c2c(-n3ccnn3)nccc12 (racemic)
- IC50 [1]: 513 nM
- IC50 [2]: 330 nM
- IC50 [3]: 267 nM
- IC50 [4]: 1400 nM
- IC50 [5]: 8 nM
- IC50 [6]: 46 nM
- IC50 [7]: 54 nM
- IC50 [8]: 492 nM
- IC50 [9]: 2 nM
- IC50 [10]: 116 nM
- IC50 [11]: 1800 nM
- CC50 [12]: > 40000 nM
- IC50 [13]: 460 nM
- IC50 [14]: 465 nM
